Screens: PubChem, several laboratories
Lipid droplet – inhibitors of hepatocyte lipid droplet formation, primary screen, imaging, high-throughput imaging, BODIPY stain | AML12 mouse hepatocytes, oleate lipid droplets | inhibition, % at 6.5 µM | 0.4% of 240,000 active;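 active = lipid droplet intensity inhibited by at least 50%, with more than 500 cells counted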
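Assay system: AML12 hepatocytes (mouse) / Also added: 100 µM oleic acid challenge / Times: overnight treatment with compound plus oleate / Detection: high-content imaging of BODIPY-stained droplets and DAPI nuclei / Evaluation: % inhibition of lipid droplet signal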
V-ATPase pH – regulators of yeast V-ATPase proton pumping, primary screen, pHLuorin cytosolic pH fluorescence; S. cerevisiae; response, % at 10 µM; 0.37% of 350,000 active; AID 504577, 2011; in the data active = response mostly above about 7.3%, no sharp cut-off; inactive = mostly below about 5.4%; also: actives read high
MPTP inh – mitochondrial permeability transition pore inhibitors, primary screen, biochemical, isolated mouse mitochondria, absorbance | Ca2+ swelling absorbance, 30 min | inhibition, % at 10 µM | 1.4% of 360,000 active;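 active = inhibition of 50% or more, scaled per plate between neutral and stimulator controls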;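 also: 0% = DMSO wells given calcium and 100% = 1 mM EGTA wells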
aDG glyco act – activators of alpha-DG glycosylation, primary screen, uHTS, Pro5-aDG cells, AlphaScreen; alpha-DG glycosylation AlphaScreen (IIH6); 0% Pro5, 100% B10-LARGE cell signal; activation, % at 10 µM; 0.22% of 360,000 active;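 active = activation of at least 8% versus controls, or a plate z-score of at least 8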;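 also: Pro5 are CHO cells carrying HIG-tagged alpha-DG that lacks glycosylation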
ADAM10 inh – human ADAM10 inhibitors, primary screen, biochemical, QFRET, HTS | Disintegrin and metalloproteinase domain-containing protein 10 (Homo sapiens), O14672 | recombinant ADAM10, EDANS/DABCYL FRET peptide cleavage, 3 h | inhibition, % at 7 µM | 0.62% of 370,000 active;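 active = inhibition above a per-campaign cutoff equal to the mean of compounds falling between control-based bounds plus 3 SD, cut at about 20% in these data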;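 also: 0% = DMSO wells while the 100% control is not disclosed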
ADAM17 inh – ADAM17 inhibitors, primary screen, biochemical, QFRET; inhibition, % at 6.95 µM; recombinant ADAM17, EDANS/DABCYL FRET peptide cleavage; Disintegrin and metalloproteinase domain-containing protein 17 (Homo sapiens), P78536; 0.83% of 370,000 active;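 active = inhibition above the mean of compounds lying between control limits plus 3 SD, set per campaign, cut at about 8.5% in these data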;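 also: 0% = DMSO-only wells as the low control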
Target sequence (P78536 215-824 limits assumed): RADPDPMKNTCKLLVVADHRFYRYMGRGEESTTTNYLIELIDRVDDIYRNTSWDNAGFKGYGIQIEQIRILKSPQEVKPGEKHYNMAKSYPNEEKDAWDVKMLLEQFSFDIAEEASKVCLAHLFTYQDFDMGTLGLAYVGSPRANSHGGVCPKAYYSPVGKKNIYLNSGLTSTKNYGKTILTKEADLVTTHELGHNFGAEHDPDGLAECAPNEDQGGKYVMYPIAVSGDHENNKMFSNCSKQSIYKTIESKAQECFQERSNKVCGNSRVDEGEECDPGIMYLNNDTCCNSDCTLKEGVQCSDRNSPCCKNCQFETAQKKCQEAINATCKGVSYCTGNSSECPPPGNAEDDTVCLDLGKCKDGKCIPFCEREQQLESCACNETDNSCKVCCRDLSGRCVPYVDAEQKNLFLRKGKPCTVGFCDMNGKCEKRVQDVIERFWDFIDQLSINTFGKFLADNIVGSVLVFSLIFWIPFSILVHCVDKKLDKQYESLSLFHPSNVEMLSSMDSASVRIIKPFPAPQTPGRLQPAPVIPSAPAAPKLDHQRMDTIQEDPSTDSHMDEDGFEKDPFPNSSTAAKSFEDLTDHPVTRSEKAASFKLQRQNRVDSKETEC
ADAM10 confirm – human ADAM10 inhibitors, confirmation, biochemical, QFRET, triplicate; shares compounds with ADAM10 inh; ADAM10 QFRET peptide cleavage, EDANS fluorescence; inhibition, % at 6.95 µM; 1% of 2,100 active;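 active = inhibition above about 20% chosen separately for each screening run, limit read from the data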;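 also: 0% = DMSO wells and 100% = marimastat wells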
ADAM17 ctr – ADAM17 inhibitors, counter-screen for ADAM10 exosite inhibitor project, biochemical, QFRET, high throughput. shares compounds with ADAM10 inh. ADAM17 QFRET peptide cleavage, EDANS fluorescence. inhibition, % at 6.95 µM. 0.5% of 2,100 active;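 active = mean triplicate inhibition above the solvent-only control wells' mean plus 3 SD, cut at about 12% in these data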;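 also: 0% = DMSO wells and 100% = marimastat wells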
ADAM10 counter – ADAM10 inhibitors, counter-screen for ADAM17 exosite inhibitor project, biochemical, FRET, human ADAM10; shares compounds with ADAM17 inh; recombinant ADAM10, EDANS/DABCYL FRET peptide cleavage, 3 h; inhibition, % at 6.95 µM; 47% of 2,900 active; AID 743256, 2014;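 active = mean inhibition over the triplicate runs exceeds the activity threshold set in the earlier primary screen, cut at about 20% in these data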;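 also: 0% = DMSO wells and 100% = marimastat wells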
ADAM17 confirm – ADAM17 inhibitors, hit retest, confirmation, biochemical, QFRET peptide cleavage; shares compounds with ADAM17 inh; recombinant ADAM17, EDANS/DABCYL QFRET peptide cleavage; inhibition, % at 6.95 µM; 65% of 2,900 active; AID 743257, 2014;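 active = mean inhibition across replicates above the hit cutoff set in the primary screen, cut at about 8.5% in these data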;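 also: 0% = DMSO wells and 100% = marimastat wells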
An asterisk follows results filed as active; / = no result given. In the library only some 3.1% were active in any assay of this set; here they are far more common.

SMILES | Lipid droplet | V-ATPase pH | MPTP inh | aDG glyco act | ADAM10 inh | ADAM17 inh | ADAM10 confirm | ADAM17 ctr | ADAM10 counter | ADAM17 confirm
CC(COc1ccc(S(C)(=O)=O)cc1)CN1CCC(C(O)(c2ccccc2)c2ccccc2)CC1 (stereo unspecified) | / | / | / | / | -7 | -3 | / | / | / | /
O=C(CSc1ccc(-c2ccco2)nn1)NCc1ccc(F)cc1 | 15 | -1 | 0 | 0 | -14 | -4 | / | / | / | /
CCn1c2ccccc2c2cc(C=NNC(=O)c3ccoc3C)ccc21 | / | / | / | / | -130 | -29 | / | / | / | /
CC(C)C[C@H]1COc2cccc(F)c2S(=O)(=O)N1Cc1cn(CCC2OCCCO2)nn1 | / | / | / | / | 2 | -2 | / | / | / | /
COc1ccc(S[C@]2(C(=O)N3CCN(c4ncccn4)CC3)CC(=O)N(c3ccsc3)[C@@H]2c2ccc(OC)cc2)cc1 | / | / | / | / | 4 | 4 | / | / | / | /
Nc1[nH]c(C(=O)c2ccccc2)c(-c2cccc(C(F)(F)F)c2)c1C(=O)NCCc1c[nH]c2ccccc12 | / | / | / | / | 24* | 9.0* | 12 | 3 | 27* | 14*
CCCCNC(=O)C[C@H]1C[C@@]2(C(=O)OC)C(=C[C@H](COCc3ccccc3)O[C@@H]2C)N(Cc2cccc3ccccc23)C1=O | / | / | / | / | -1 | -3 | / | / | / | /
COc1ccc(-n2c(SCC(=O)Nc3cc(C)c(NC(=O)c4ccccc4)cc3OC)nnc2-c2ccco2)cc1 | / | / | / | / | 24* | 12* | 5 | 5 | 19 | 8.7*
COc1ccccc1OCc1nnc(SCC(=O)Nc2ccc(C)cc2)n1C | / | 8 | -11 | 0 | 10 | -2 | / | / | / | /
OC[C@@H]1CN(Cc2ccc(-c3ccccc3)cc2)C[C@H](n2cnc3c(NCc4ccc(F)cc4)ncnc32)O1 | / | / | 2 | 5 | 23* | 8.9* | 6 | 4 | 29* | 18*
C=CCC[C@H](Cc1ccc(F)cc1)C(=O)OC[C@@H](Cc1c[nH]c2ccccc12)NC(=O)[C@H](CC=C)CC(=O)N(CCO)Cc1ccccc1 | / | 2 | 0 | 0 | 43* | 25* | 11 | 3 | 61* | 35*
C/C(=N\NC(=S)NCCc1ccccc1)c1cccc(Br)c1 | -16 | -1 | 2 | 0 | 9 | -2 | / | / | / | /
CCN(C)C(=O)CNc1nnnn1-c1ccccc1 | / | / | / | / | 0 | 1 | / | / | / | /
COc1ccc(-n2c(SCC(=O)Nc3ccc4c(c3)OCO4)nc3sc4c(c3c2=O)CCCC4)cc1 | / | / | / | / | -7 | -1 | / | / | / | /
O=C(Nc1nc2ccccc2[nH]1)c1cccc([N+](=O)[O-])c1 | 16 | -1 | 0 | 0 | -1 | -2 | / | / | / | /
N#Cc1cc2ccccc2nc1SCC(=O)Nc1ccc(S(=O)(=O)N2CCCC2)cc1 | / | -1 | -1 | 2 | 29* | 12* | 6 | 4 | -6 | 2
CC(=O)c1ccc([C@H](O)[C@@H](C(=O)N(C)c2ccccc2)C2CC2)cc1 | / | / | / | / | -6 | -1 | / | / | / | /
